# The list is not random: actives were taken first. Their share in the collection is about 1.4%.
# GSK3B inh = blocks human GSK3beta kinase activity; P49841; GST-GSK3beta kinase, ADP-Glo luminescence, 60 min; hits give low values; activity score (negative = inhibition), % at 10 µM; 0.038% of 300,000 active; AID 2097;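 active = more than half of replicate wells score below -50%, meaning over 50% inhibition versus plate controls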;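 also: 0% = median DMSO wells and -100% = median GW8510 positive control wells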
#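 Test system: GST-fused GSK3beta enzyme, cell-free | Quantity: 1.6 ng GST-GSK3beta enzyme per well | Reagent: 25 µM ATP with peptide substrate | Schedule: 60 min enzyme reaction, room temperature | Signal: Luminescent ADP-Glo measurement of ADP formed | Read-out basis: Score relative to plate controls | Control set: DMSO and 20 µM GW8510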
# HIV Env fusion = inhibitors of HIV Env-mediated cell fusion; HeLa-JRFL Env/CEM21 cell fusion, luciferase; inhibition, % at 12.3 µM; 1.1% of 360,000 active; AID 651610;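 active = mean replicate inhibition score of at least 50 and every replicate individually at or above 50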;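 also: 0% = plate neutral controls and 100% = maraviroc near 300 nM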
# GSIS activator = primary screen for activators of insulin secretion dependent on glucose, INS-1E cells, GLuc reporter luminescence; 0.61% of 370,000 active; activation, % at 16.6 µM; INS-1E GLuc reporter insulin secretion, 2-3 h;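 active = lowest replicate activation of at least 40%, so every replicate reaches that level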;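 also: 0% = median of neutral control wells and 100% = median of IBMX positive control wells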
# STK33 inh = human STK33 kinase inhibition | purified STK33, MBP phosphorylation, ADP-Glo luminescence | inhibition, % at 10 µM | 0.073% of 320,000 active | AID 2661;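 active = inhibition at or above 25%, using the most active replicate where run in duplicate; inactive = inhibition below 25%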
# Target sequence (Q9BYT3 whole entry, looked up): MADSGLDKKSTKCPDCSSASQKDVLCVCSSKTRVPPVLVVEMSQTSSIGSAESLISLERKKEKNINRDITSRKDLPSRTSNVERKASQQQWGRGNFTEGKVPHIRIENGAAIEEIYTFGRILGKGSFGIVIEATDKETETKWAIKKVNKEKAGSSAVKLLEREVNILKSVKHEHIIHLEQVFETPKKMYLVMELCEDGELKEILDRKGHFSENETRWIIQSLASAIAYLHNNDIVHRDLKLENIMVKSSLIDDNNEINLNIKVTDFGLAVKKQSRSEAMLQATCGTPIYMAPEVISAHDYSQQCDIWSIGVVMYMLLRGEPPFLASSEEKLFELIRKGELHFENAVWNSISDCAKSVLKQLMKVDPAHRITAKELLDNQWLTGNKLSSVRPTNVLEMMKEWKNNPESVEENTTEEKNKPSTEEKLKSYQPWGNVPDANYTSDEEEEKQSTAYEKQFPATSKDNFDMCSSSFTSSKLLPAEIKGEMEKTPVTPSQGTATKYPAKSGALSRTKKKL
# CDK5 inh = CDK5/p35 (human) kinase inhibition | inhibition, % at 10 µM | Recombinant CDK5/p35, ADP-Glo luminescence, 60 min | 0.01% of 330,000 active;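 active = highest replicate inhibition of at least 50% and at least 75% of replicates reaching 50%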;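 also: plate controls were DMSO neutral control for no effect and GW8510 at 10 µM for full effect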
# GSK3A inh = human GSK-3 alpha kinase inhibition. AID 2650. ADP-Glo luminescence, 60 min. P49840. inhibition, % at 10 µM. 0.1% of 320,000 active;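 active = more than half of replicates show inhibition above 20%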;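 also: GST-tagged GSK-3 alpha with peptide substrate and 25 µM ATP; 0% = DMSO neutral wells and 100% = GW8510 positive control wells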
# The depositor's hits bear a star; · = not tested or not shown; [ ] = dose if it differs, or a comment.
SMILES,GSK3B inh,HIV Env fusion,GSIS activator,STK33 inh,CDK5 inh,GSK3A inh
O=C1NC2C(=CC(O)C(O)C2O)c2cc3c(cc21)OCO3 (stereo not drawn),·,100*,-19,·,0,·
CCCCn1c(O)c(C(C)=NCCCn2ccnc2)c(=O)[nH]c1=O,-3,-2,·,1,0,54*
Cc1ccc(-c2cc(-c3ccccc3)cc(-c3ccccc3)[n+]2-c2ccccc2)cc1,-2,23,4,0,9,0
Cc1ccccc1-n1c(/C=C/c2ccccn2)nc2ccccc2c1=O,-1,11,-8,1,0,0
CCCN1[C@@H]2Cn3c(cccc3=O)[C@H]1[C@@H](C(=O)N(C)C)[C@@H]2CO,·,-21[16.7 µM],8,·,·,·
COC(=O)C1=C(c2cc3ccccc3o2)C[C@@H]2CC[C@H]1N2C(=O)NCc1cccc2ccccc12,0,101*,1,0,0,0
O=c1c2ccccc2nc(CN2CCCCCC2)n1-c1ccc(F)cc1,3,71*,-4,-1,-1,-2
CN1CCc2nc(N)c(C#N)c(-c3ccccc3)c2C1,2,·,4,4,0,10
COC(=O)C1=C(c2ccc3ccccc3c2)C[C@@H]2CC[C@H]1N2C,·,9,0,0,2,-1
c1ccc(-c2cc(-c3ccccc3)[n+](-c3ccccc3)c(-c3ccccc3)c2)cc1,-1,80*,-49,-1,-2,3
NC(=O)CSc1nnc([C@@H](N)Cc2c[nH]c3ccccc23)o1,-4,-29,·,0,1,52*
COc1ccc(OC(=O)N(C)C[C@H]2OCc3ccccc3-c3c(n(C)c4ccccc34)C(=O)N([C@H](C)CO)C[C@@H]2C)cc1,·,·,-13,·,·,·
O=C1NC2C(=CC(O)C(O)C2O)c2cc3c(c(O)c21)OCO3 (stereo not drawn),·,64*,-26,·,-2,·
N#Cc1cccc(-c2ccc([C@H]3[C@@H](CO)N4CCCCN(C(=O)Cc5ccccc5)C[C@H]34)cc2)c1,·,·,-3,·,·,·
CCCCn1c(O)c(C=NCCCn2ccnc2)c(=O)[nH]c1=O,0,·,·,0,0,68*
COC(=O)C1=C(C(=O)OC)C2OC1c1cc3ccccc3cc12,·,23,118*,·,7,·
Oc1cc(O)cc(/C=C/c2ccc(O)cc2O)c1,·,·,·,54*,3,22
CS(=O)(=O)N1C[C@@H]2N[C@H](C1)C2c1ccccc1 (stereo partly drawn),·,·,15,·,·,·
CC(C)NC(=O)N1C[C@@H]2C(c3ccccc3)[C@H](C1)N2C (stereo partly drawn),·,·,-7,·,·,·
COC(=O)C1=C(c2cc3ccccc3o2)C[C@@H]2CC[C@H]1N2C(=O)NCc1ccco1,0,1,-3,-1,-2,-3
Cc1nc2cc(-c3ccc(Cl)cc3)nn2c(C)c1CCC(=O)N1CCC2(CC1)OCCO2,·,79*,·,·,3,·
CCN(CCNc1ccc([N+](=O)[O-])c2cccnc12)S(=O)(=O)c1ccc(Cl)cc1,0,81*,·,-1,1,-2
CCC(=NC(C)c1ccccc1)c1c(O)[nH]c(=O)[nH]c1=O (stereo not drawn),1,3,66*,-3,0,2
O=C(Nc1ccc(C(F)(F)F)cc1)c1cccn(Cc2ccc3c(c2)OC(F)(F)O3)c1=O,2,106*,·,0,0,-4
Cc1ccccc1-n1c(O)c(/C=C2/C(c3ccccc3)=Nc3ccccc32)c(=O)[nH]c1=O,-1,25,-5,0,-1,-7
SMILES,GSK3B inh,HIV Env fusion,GSIS activator,STK33 inh,CDK5 inh,GSK3A inh
O=C(Cc1ccccc1)N1CCCCN2[C@H](C1)[C@H](c1ccc(-c3ccccc3)cc1)[C@@H]2CO,·,·,10,·,·,·
CC(=O)OCC12CC(OC(=O)CC(C)C)C(C)=CC1OC1C(O)C(OC(C)=O)C2(C)C12CO2 (stereo not drawn),·,67*,-14,·,1,·
CN1[C@@H](CO)[C@@H]2c3ccccc3NC[C@@H]21,·,·,8,·,·,·
CCN(CC)C(=O)c1ccc(NC(=O)Nc2ccccc2F)cc1,-34,9,5,28*,38,29
CC=Cc1ccc2n(c1=O)C[C@H]1[C@H](CO)[C@@H](C(=O)OC)[C@@H]2N1S(=O)(=O)c1cccc(C)c1 (mixture of isomers),·,-2[16.7 µM],1,·,·,·
COc1ccc(C#Cc2ccc([C@@H]3[C@@H](CO)N4CCCCN(C(=O)Cc5ccncc5)C[C@H]34)cc2)cc1,·,·,13,·,·,·
COc1cc(CNCCc2c[nH]c3ccccc23)cc(OC)c1,-3,61*,-6,0,1,1
c1ccc(N2[C@@H]3CC[C@H]2c2ccncc2C3)cc1,·,10,48*,·,·,·
CCC(=O)N1[C@@H]2c3ccc(-c4ccc(F)cc4)c(=O)n3C[C@H]1[C@H](CO)[C@H]2C(=O)OC,·,8[16.7 µM],8,·,·,·
COc1cc(C2c3cc4c(cc3CC3COC(=O)C32)OCO4)cc(OC)c1O (stereo not drawn),·,-37,-5,·,-1,·
N#Cc1cccc(-c2ccc([C@@H]3[C@@H](CO)N4CCCCN(C(=O)Cc5cccnc5)C[C@@H]34)cc2)c1,·,·,6,·,·,·
O=[N+]([O-])c1ccc(N2CCOCC2)c2cccnc12,-1,7,75*,0,-1,4
O=C(Cc1ccccc1)N1CCCCN2[C@@H](CO)[C@@H](c3ccc(C#Cc4ccccc4)cc3)[C@@H]2C1,·,·,-26,·,·,·
O=C(Cc1ccccn1)N1CCCCN2[C@@H](CO)[C@@H](c3ccc(-c4ccccc4)cc3)[C@@H]2C1,·,·,-13,·,·,·
O=C1NC2C(O)C(O)C(O)C(O)C2c2cc3c(c(O)c21)OCO3 (stereo not drawn),·,119*,-29,·,-1,·
C=CCN1[C@@H]2CN(CC(F)(F)F)C[C@H]1C2c1ccc(Br)cc1 (stereo partly drawn),·,·,4,·,·,·
C=CCn1c(O)c(C=NCCCn2ccnc2)c(=O)[nH]c1=O,-22,-2,13,-1,1,49
Cc1cc2c(C(C)C)c(O)c(O)c(C=O)c2c(O)c1-c1c(C)cc2c(C(C)C)c(O)c(O)c(C=O)c2c1O,·,61*,·,·,·,·
COC(=O)[C@@H]1[C@@H](CO)[C@@H]2Cn3c(ccc(-c4ccccc4F)c3=O)[C@H]1N2CC1CCCC1,·,7[16.7 µM],-3,·,·,·
CC1CC(C)CC(C)C(O)C(C#N)=CC=CCC(C2CCCC2C(=O)O)OC(=O)CC(O)C(C)C1 (stereo not drawn),·,71*,-27,·,0,·
O=C(Nc1cccc(C(F)(F)F)c1)c1cccn(Cc2ccc3c(c2)OC(F)(F)O3)c1=O,2,21,·,-1,-1,-1
CCC1CN1P(=O)(N1CCCC1)N1CC1CC (stereo not drawn),·,59*,18,·,-1,·
CC(C)(C)c1cc(O)ccc1O,·,13,-8,·,·,·
